Test results taken from PMC5992689 (Molecular Therapy. Nucleic Acids, 2018).

Key:
[1] = tested on: CD86 (M1)-positive primary microglia; test: CD86 immunocytochemistry of peptide-labeled microglia; assay type: cell-based, C57BL/6 mice; conditions: FITC-labeled peptide 1 μg/mL, 24 hr; n = 6 wells
Procedure, shortened: (§1)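 Primary C57BL/6 microglia were isolated from 14-day mixed glial culture and incubated 24 hr with FITC-peptide at 1 μg/mL. They were then fixed in 4% PFA and immunostained for CD86 (M1) or CD206 (M2) with Alexa Fluor 555 secondaries. Marker-positive cells were counted by confocal microscopy as a percentage of FITC-positive microglia across six independent wells, with >1,000 cells in total and triplicate experiments.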

[2] = tested on: primary cultured astrocytes; test: Binding of FITC-labeled peptides to cultured astrocytes; assay type: cell-based, C57BL/6 mice; conditions: FITC-labeled peptide 1 μg/mL, 24 hr, GFAP immunostaining
Procedure, shortened: (§2)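 Cells were exposed to FITC-labelled peptide at 1 μg/mL in culture medium for 24 hr, fixed in 4% PFA and immunostained for MAP2 (NSC-34, maintained in DMEM/F12 with 10% FCS), GFAP (primary astrocytes) or Iba1 (primary microglia). Primary cultures came from C57BL/6 pups 1–2 days postpartum. FITC-positive marker cells were counted by confocal microscopy in six independent wells and averaged as a percentage; experiments were run in triplicate.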

[3] = tested on: NSC-34 cells (neuron); test: Binding of FITC-labeled peptides to neuronal cells; assay type: cell-based; conditions: FITC-labeled peptide 1 μg/mL, 24 hr, MAP2 immunostaining
Procedure, shortened: as §2

[4] = tested on: CD206 (M2)-positive primary microglia; test: CD206 immunocytochemistry of peptide-labeled microglia; assay type: cell-based, C57BL/6 mice; conditions: FITC-labeled peptide 1 μg/mL, 24 hr; n = 6 wells
Procedure, shortened: as §1

[5] = tested on: spinal cord astrocytes (GFAP) and microglia (Iba1); assay type: in vivo, C57BL/6 mice; conditions: 3 μg FITC-labeled peptide, intrathecal, 3 hr; MG1 compared with MG2
[6] = tested on: primary cultured microglia; test: Binding of FITC-labeled peptides to cultured microglia; assay type: cell-based, C57BL/6 mice; conditions: FITC-labeled peptide 1 μg/mL, 24 hr; for FITC labeling of primary cultured microglia (in words): Iba1 immunostaining; for percentage of FITC-positive microglia in all Iba1-positive cells: n = 6 wells
Procedure, shortened: as §2

[7] = tested on: KT-5 cells (astrocytes); test: Phage display panning; assay type: binding; conditions: 48 of the 58 phage plaques, astrocytes (KT-5)
Procedure, shortened: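 A CX7C M13 library in Tris-buffered saline (pH 7.5) was given via tail vein to C57BL/6 mice. After 5 min, blood was removed transcardially, and spinal cords were homogenised in DMEM with protease inhibitor. Phage were titrated as plaques in E. coli ER2738, amplified and re-injected for three rounds. Three 5-min in vitro panning cycles on KT-5 cells followed, and pIII inserts of 50–58 phages were sequenced.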

Substance	percentage of CD86-positive cells in the microglia labeled with the peptide [1] [%]	FITC labeling of primary cultured astrocytes (in words) [2]	FITC labeling of NSC-34 cells (in words) [3]	percentage of CD206-positive cells in the microglia labeled with the peptide [4] [%]	accumulation of peptide in the spinal cord tissues [5]	FITC labeling of primary cultured microglia (in words) [6]	percentage of FITC-positive microglia in all Iba1-positive cells [6]	frequency of phage plaques [7] [%]
C-HHSSSAR-C [MG1]	40	not observed	not observed	26	greater accumulation of MG1 peptides than of MG2 peptides	mainly present in Iba1-positive microglia	approximately 60%	
C-LNSSQPS-C [AS1]		only observed in astrocytes	not with MAP2 staining in neurons or Iba1 staining in microglia			not with MAP2 staining in neurons or Iba1 staining in microglia		83
C-NTGSPYE-C [MG2]	27	not in the NSC-34 cells or astrocytes	not in the NSC-34 cells or astrocytes	47		observed only in the primary cultured microglia	approximately 40%	
